Each block holds one compound with its values, some of them ahead of it.
Legend:
Type in all cases: functional
CAKI-1 [1] = experiment: Anticancer activity against Homo sapiens (human) CAKI-1 cells assessed as cell growth at 10 uM by SRB assay; conditions: read-out: Activity
Procedure, shortened: (§1)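 NCI 60-cell human tumour panel (nine cancer types) screened at one concentration, 10−5 M. Cell growth estimated by sulforhodamine B protein staining and reported as percent growth of treated cells relative to untreated controls.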

HCT-116 [2] = experiment: Anticancer activity against Homo sapiens (human) HCT116 cells assessed as cell growth at 10 uM by SRB assay; conditions: read-out: Activity; procedure, shortened: as §1
NCI-H522 [3] = experiment: Anticancer activity against Homo sapiens (human) NCI-H522 cells assessed as cell growth at 10 uM by SRB assay; conditions: read-out: Activity
Procedure, shortened: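 Single-dose screen in the NCI 60-human-tumour-cell-line panel (nine cancer types) at 10−5 M. Cell growth was estimated by sulforhodamine B protein staining and reported as percent growth of treated cells relative to untreated controls.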

SR [4] = experiment: Anticancer activity against Homo sapiens (human) SR cells assessed as cell growth at 10 uM by SRB assay; conditions: read-out: Activity
Procedure, shortened: (§2)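 NCI 60-cell human tumour panel (leukemia, melanoma, lung, colon, CNS, breast, ovarian, prostate, renal lines) given a single 10−5 M dose. Growth is expressed as percent growth of treated cells relative to untreated controls, with cell growth/viability estimated by sulforhodamine B protein staining.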

K562 [5] = experiment: Anticancer activity against Homo sapiens (human) K562 cells assessed as cell growth at 10 uM by SRB assay; conditions: read-out: Activity; procedure, shortened: as §1
CCRF-CEM [6] = experiment: Anticancer activity against Homo sapiens (human) CCRF-CEM cells assessed as cell growth at 10 uM by SRB assay; conditions: read-out: Activity; procedure, shortened: as §1
LOX IMVI = experiment: Anticancer activity against Homo sapiens (human) LOXIMVI cells assessed as cell growth at 10 uM by SRB assay; conditions: read-out: Activity; procedure, shortened: as §1
SW-620 [7] = experiment: Anticancer activity against Homo sapiens (human) SW620 cells assessed as cell growth at 10 uM by SRB assay; conditions: read-out: Activity; procedure, shortened: as §2
COLO 205 = experiment: Anticancer activity against Homo sapiens (human) COLO205 cells by SRB assay
Procedure, shortened: (§3)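 NCI 60-line panel, five tenfold dilutions from 10−4 to 10−8 M, growth read by sulforhodamine B staining against untreated controls. From the dose–response per line: GI50 (molar concentration giving half growth inhibition), TGI (molar concentration giving total growth inhibition, cytostatic) and LC50 (molar concentration killing 50% of initial cells, cytotoxic).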

NCI-H460 = experiment: Anticancer activity against Homo sapiens (human) NCI-H460 cells by SRB assay
Procedure, shortened: (§4)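 Five-dose NCI 60-cell-line panel testing at tenfold dilutions from 10−4 to 10−8 M, with growth read by sulforhodamine B protein staining. For each cell line: GI50 is the molar concentration giving half growth inhibition; TGI is total growth inhibition (cytostatic); LC50 is the molar concentration killing 50% of the initial cells (cytotoxic).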

NCI-H522 [8] = experiment: Anticancer activity against Homo sapiens (human) NCI-H522 cells by SRB assay; procedure, shortened: as §4
[9] = Anticancer activity against Homo sapiens (human) NCI-322M cells by SRB assay; procedure, shortened: as §4
HOP-92 = experiment: Anticancer activity against Homo sapiens (human) HOP92 cells by SRB assay; procedure, shortened: as §3
NCI-H23 = experiment: Anticancer activity against Homo sapiens (human) NCI-H23 cells by SRB assay; procedure, shortened: as §4
HOP-62 = experiment: Anticancer activity against Homo sapiens (human) HOP62 cells by SRB assay; procedure, shortened: as §3
A549 = experiment: Anticancer activity against Homo sapiens (human) A549/ATCC cells by SRB assay; procedure, shortened: as §3
EKVX = experiment: Anticancer activity against Homo sapiens (human) EKVX cells by SRB assay; procedure, shortened: as §3
SR [10] = experiment: Anticancer activity against Homo sapiens (human) SR cells by SRB assay
Procedure, shortened: (§5)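 NCI five-dose follow-up on the 60-line human tumour panel at tenfold dilutions from 10−4 to 10−8 M, with growth read by sulforhodamine B protein assay against untreated controls. For each cell line, GI50 (half growth inhibition), TGI (total growth inhibition) and LC50 (50% death of initial cells) are calculated as molar concentrations.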

[11] = Anticancer activity against Homo sapiens (human) RPMI8266 cells by SRB assay; procedure, shortened: as §4
K562 [12] = experiment: Anticancer activity against Homo sapiens (human) K562 cells by SRB assay; procedure, shortened: as §3
CCRF-CEM [13] = experiment: Anticancer activity against Homo sapiens (human) CCRF-CEM cells by SRB assay; procedure, shortened: as §3
ACHN = experiment: Anticancer activity against Homo sapiens (human) ACHN cells by SRB assay; procedure, shortened: as §3
786-0 = experiment: Anticancer activity against Homo sapiens (human) 786-0 cells by SRB assay; procedure, shortened: as §3
NCI/ADR-RES = experiment: Anticancer activity against Homo sapiens (human) NCI/ADR-RES cells by SRB assay; procedure, shortened: as §4
SK-OV-3 = experiment: Anticancer activity against Homo sapiens (human) SKOV3 cells by SRB assay; procedure, shortened: as §4
OVCAR-8 = experiment: Anticancer activity against Homo sapiens (human) OVCAR8 cells by SRB assay; procedure, shortened: as §4
OVCAR-5 = experiment: Anticancer activity against Homo sapiens (human) OVCAR5 cells by SRB assay; procedure, shortened: as §4
OVCAR-4 = experiment: Anticancer activity against Homo sapiens (human) OVCAR4 cells by SRB assay; procedure, shortened: as §4
OVCAR-3 = experiment: Anticancer activity against Homo sapiens (human) OVCAR3 cells by SRB assay; procedure, shortened: as §4
IGROV-1 = experiment: Anticancer activity against Homo sapiens (human) IGROV1 cells by SRB assay; procedure, shortened: as §3
UACC-62 = experiment: Anticancer activity against Homo sapiens (human) UACC62 cells by SRB assay; procedure, shortened: as §5
SK-MEL-5 = experiment: Anticancer activity against Homo sapiens (human) SK-MEL-5 cells by SRB assay; procedure, shortened: as §4
UACC-257 = experiment: Anticancer activity against Homo sapiens (human) UACC257 cells by SRB assay; procedure, shortened: as §5
SK-MEL-28 = experiment: Anticancer activity against Homo sapiens (human) SK-MEL-28 cells by SRB assay; procedure, shortened: as §4
SK-MEL-2 = experiment: Anticancer activity against Homo sapiens (human) SK-MEL-2 cells by SRB assay; procedure, shortened: as §4
MDA-MB-435 = experiment: Anticancer activity against Homo sapiens (human) MDA-MB-435 cells by SRB assay; procedure, shortened: as §4
M14 = experiment: Anticancer activity against Homo sapiens (human) M14 cells by SRB assay; procedure, shortened: as §3
Malme-3M = experiment: Anticancer activity against Homo sapiens (human) MALME-3M cells by SRB assay; procedure, shortened: as §3
SNB-75 = experiment: Anticancer activity against Homo sapiens (human) SNB75 cells by SRB assay; procedure, shortened: as §4
U-251 = experiment: Anticancer activity against Homo sapiens (human) U251 cells by SRB assay; procedure, shortened: as §5
SNB-19 = experiment: Anticancer activity against Homo sapiens (human) SNB19 cells by SRB assay; procedure, shortened: as §4
SF-539 = experiment: Anticancer activity against Homo sapiens (human) SF539 cells by SRB assay; procedure, shortened: as §4
SF-295 = experiment: Anticancer activity against Homo sapiens (human) SF295 cells by SRB assay; procedure, shortened: as §4
SF-268 = experiment: Anticancer activity against Homo sapiens (human) SF268 cells by SRB assay; procedure, shortened: as §4
KM12 = experiment: Anticancer activity against Homo sapiens (human) KM12 cells by SRB assay; procedure, shortened: as §3
SW-620 [14] = experiment: Anticancer activity against Homo sapiens (human) SW620 cells by SRB assay; procedure, shortened: as §5
HT-29 = experiment: Anticancer activity against Homo sapiens (human) HT-29 cells by SRB assay; procedure, shortened: as §3
HCT-15 = experiment: Anticancer activity against Homo sapiens (human) HCT15 cells by SRB assay; procedure, shortened: as §3
HCT-116 [15] = experiment: Anticancer activity against Homo sapiens (human) HCT116 cells by SRB assay; procedure, shortened: as §3
T47D = experiment: Anticancer activity against Homo sapiens (human) T47D cells by SRB assay; procedure, shortened: as §5
BT-549 = experiment: Anticancer activity against Homo sapiens (human) BT549 cells by SRB assay; procedure, shortened: as §3
Hs-578T = experiment: Anticancer activity against Homo sapiens (human) Hs 578T cells by SRB assay; procedure, shortened: as §3
MCF7 = experiment: Anticancer activity against Homo sapiens (human) MCF7 cells by SRB assay; procedure, shortened: as §3
DU-145 = experiment: Anticancer activity against Homo sapiens (human) DU145 cells by SRB assay; procedure, shortened: as §3
RXF 393 = experiment: Anticancer activity against Homo sapiens (human) RXF393 cells by SRB assay; procedure, shortened: as §4
PC-3 = experiment: Anticancer activity against Homo sapiens (human) PC3 cells by SRB assay; procedure, shortened: as §4
UO-31 = experiment: Anticancer activity against Homo sapiens (human) UO31 cells by SRB assay; procedure, shortened: as §5
SN12C = experiment: Anticancer activity against Homo sapiens (human) SN12C cells by SRB assay; procedure, shortened: as §4
TK-10 = experiment: Anticancer activity against Homo sapiens (human) TK10 cells by SRB assay; procedure, shortened: as §5
CAKI-1 [16] = experiment: Anticancer activity against Homo sapiens (human) CAKI-1 cells by SRB assay; procedure, shortened: as §3
A498 = experiment: Anticancer activity against Homo sapiens (human) A498 cells by SRB assay; procedure, shortened: as §3

Structure (SMILES): O=c1[nH]c(-c2ccccc2)nc2c1sc(=O)n2-c1ccccc1
- growth at 10 µM (CAKI-1 [1]): 26.8%

Structure (SMILES): O=c1sc2c(Cl)nc(-c3ccc(Cl)cc3)nc2n1-c1ccccc1
- growth at 10 µM (HCT-116 [2]): 29.3%
- growth at 10 µM (NCI-H522 [3]): 5.19%
- growth at 10 µM (SR [4]): 21.5%
- growth at 10 µM (K562 [5]): 34.6%
- growth at 10 µM (CCRF-CEM [6]): 33.6%
- growth at 10 µM (LOX IMVI): 24.4%
- growth at 10 µM (SW-620 [7]): 47.6%

Structure (SMILES): O=c1sc2c(Cl)nc(-c3ccc(F)cc3)nc2n1-c1ccccc1
- growth at 10 µM (HCT-116 [2]): 40.5%
- growth at 10 µM (SR [4]): 28.6%
- growth at 10 µM (K562 [5]): 35.8%
- growth at 10 µM (CAKI-1 [1]): 41.8%

- GI50 (COLO 205): 2510 nM
- GI50 (NCI-H460): 1000 nM
- GI50 (NCI-H522 [8]): 2000 nM
- GI50 (NCI-H23): 3160 nM
- GI50 (A549): 5010 nM
- GI50 (K562 [12]): 100000 nM
- GI50 (CCRF-CEM [13]): 316 nM
- GI50 (ACHN): 3980 nM
- GI50 (786-0): 1580 nM
- GI50 (SK-OV-3): 501 nM
- GI50 (OVCAR-8): 398 nM
- GI50 (OVCAR-5): 501 nM
- GI50 (OVCAR-4): 5010 nM
- GI50 (OVCAR-3): 1580 nM
- GI50 (SK-MEL-5): 2510 nM
- GI50 (SK-MEL-28): 6310 nM
- GI50 (SK-MEL-2): 1580 nM
- GI50 (MDA-MB-435): 501 nM
- GI50 (U-251): 10000 nM
- GI50 (SW-620 [14]): 3980 nM
- GI50 (HT-29): 1260 nM
- GI50 (HCT-15): 2510 nM
- GI50 (HCT-116 [15]): 631 nM
- GI50 (T47D): 10000 nM
- GI50 (BT-549): 1260 nM
- GI50 (MCF7): 501 nM
- GI50 (DU-145): 501 nM
- GI50 (PC-3): 3160 nM
Structure (SMILES): Nc1nc2[nH]cnc2c(=S)[nH]1 [THIOGUANINE]
- GI50 [9]: 25100 nM
- GI50 (HOP-92): 1580 nM
- GI50 (HOP-62): 794 nM
- GI50 (EKVX): 3980 nM
- GI50 (SR [10]): 631 nM
- GI50 [11]: 1260 nM
- GI50 (NCI/ADR-RES): 398 nM
- GI50 (IGROV-1): 6310 nM
- GI50 (UACC-62): 398 nM
- GI50 (UACC-257): 6310 nM
- GI50 (M14): 631 nM
- GI50 (Malme-3M): 3160 nM
- GI50 (SNB-75): 1000 nM
- GI50 (SNB-19): 79400 nM
- GI50 (SF-539): 631 nM
- GI50 (SF-295): 1260 nM
- GI50 (SF-268): 1260 nM
- GI50 (KM12): 3160 nM
- GI50 (Hs-578T): 6310 nM
- GI50 (RXF 393): 501 nM
- GI50 (UO-31): 794 nM
- GI50 (SN12C): 7940 nM
- GI50 (TK-10): 501 nM
- GI50 (CAKI-1 [16]): 316 nM
- GI50 (A498): 25100 nM

Reference: ChEMBL document CHEMBL3045605, “Synthesis and anticancer evaluation of novel 3,5-diaryl-thiazolo[4,5-d]pyrimidin-2-one derivatives” (2013)
